Screens: PubChem, The Scripps Research Institute Molecular Screening Center
Only some compounds are listed: those with a hit (about 1.8% of all), similar ones and a draw of the others.
TCR CD3 inh = human TCR-CD3 binding inhibition. TAMRA-labeled TCR probe fluorescence, biochemical. inhibition, % at 9.4 µM. 360,000 compounds, 0.37% hits. AID 651800;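 note: recombinant mutant TCR 2C K166C tagged with TAMRA read by polarization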
Fam108B inh = blocks mouse Fam108B hydrolase in RBBP9 counter-screen. recombinant Fam108B, FP-Rh probe fluorescence polarization. inhibition, % at 9.51 µM. 300,000 compounds, 0.33% hits. AID 1947;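 active = inhibition above the screen mean inhibition plus 3 SD, computed separately per campaign, cut at about 18% in these data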;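 note: inhibitors lower polarization as less probe binds the enzyme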
PME-1 inh = blocks human protein phosphatase methylesterase 1; Q9Y570; 320,000 compounds, 0.53% hits; AID 2130; recombinant PME-1, FP-Rh probe fluorescence polarization; inhibition, % at 5.9 µM;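 active = inhibition above the campaign mean of all compounds plus 3 SD, cut at about 26% in these data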;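 note: competitive labeling of PME-1 active site by serine hydrolase directed probe; inhibitors block probe labeling so polarization falls and inhibition rises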
SIAE inh = human SIAE inhibition, primary screen | SIAE FP-Rh probe binding, fluorescence polarization | 370,000 compounds, 0.69% hits | inhibition, % at 9.66 µM;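 active = inhibition above a cutoff: mean of compounds within the control limits plus 3 SD of those, cut at about 17% in these data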
HTRA1 inhibitor = blocks human HTRA1 serine peptidase | recombinant HTRA1, FP-rhodamine activity-based probe, fluorescence polarization | AID 504803 | inhibition, % at 5.96 µM | Q92743 | 340,000 compounds, 0.5% hits; in the data active = inhibition above about 36%
Target sequence (Q92743 whole entry, looked up): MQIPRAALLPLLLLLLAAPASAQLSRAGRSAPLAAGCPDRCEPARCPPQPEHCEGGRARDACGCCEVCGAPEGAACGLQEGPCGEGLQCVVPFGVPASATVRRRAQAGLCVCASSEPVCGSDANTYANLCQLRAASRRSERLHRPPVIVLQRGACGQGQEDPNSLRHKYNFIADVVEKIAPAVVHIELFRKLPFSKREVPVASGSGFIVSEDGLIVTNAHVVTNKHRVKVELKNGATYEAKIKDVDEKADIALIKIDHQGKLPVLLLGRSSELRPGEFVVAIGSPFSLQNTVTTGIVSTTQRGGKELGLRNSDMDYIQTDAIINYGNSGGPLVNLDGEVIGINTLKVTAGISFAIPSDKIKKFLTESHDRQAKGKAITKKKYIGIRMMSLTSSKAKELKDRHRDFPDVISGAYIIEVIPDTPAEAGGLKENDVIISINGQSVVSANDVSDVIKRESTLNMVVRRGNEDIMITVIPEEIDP
mABHD4 FP = inhibitors of mouse ABHD4; AID 720543; Q8VD66; inhibition, % at 8.92 µM; purified mABHD4, FP-Rh probe fluorescence polarization; 370,000 compounds, 0.54% hits;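 active = inhibition exceeding the mean over every tested compound plus 3 SD, cut at about 30% in these data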
Target sequence (Q8VD66 whole entry, looked up): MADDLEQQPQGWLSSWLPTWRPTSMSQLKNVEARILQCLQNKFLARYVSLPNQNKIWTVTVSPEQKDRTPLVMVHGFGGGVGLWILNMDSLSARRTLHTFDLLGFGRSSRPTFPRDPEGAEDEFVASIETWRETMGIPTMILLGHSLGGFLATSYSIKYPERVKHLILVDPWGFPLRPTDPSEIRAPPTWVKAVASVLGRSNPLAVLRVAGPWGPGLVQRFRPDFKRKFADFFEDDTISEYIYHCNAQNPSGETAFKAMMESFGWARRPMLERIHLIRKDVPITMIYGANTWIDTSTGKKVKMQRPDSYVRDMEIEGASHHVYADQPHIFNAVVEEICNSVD
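assay system = mABHD4 protein | compound dosing = single nominal dose of 8.92 µM, 0.89% DMSO final | read-out basis = percent inhibition of probe binding, normalized to plate controls | schedule = Enzyme–compound pre-incubation 45 min, then probe 60 min, both 25 °C | detection = fluorescence polarization, excitation 525 nm, emission 598 nm, BODIPY TMR filters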
HTRA1 conf = HTRA1 (human) inhibition, confirmation | shares compounds with HTRA1 inhibitor | recombinant HTRA1, FP-rhodamine activity-based probe, fluorescence polarization | inhibition, % at 5.96 µM | 1,600 compounds, 66% hits;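 active = mean inhibition over three repeats above a set limit taken from the earlier primary screen, cut at about 37% in these data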;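 note: inhibitors block probe binding so polarization drops and inhibition rises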
BSA TAMRA ctr = counter-screen for TCR-CD3 interaction inhibitors: BSA probe. inhibition, % at 9.4 µM. shares compounds with TCR CD3 inh. AID 652035. 1,200 compounds, 10% hits. TAMRA-labeled BSA probe fluorescence counterscreen; in the data active = inhibition above about 23%
TCR-CD3 inh conf = confirmation of human TCR-CD3 interaction inhibitors | shares compounds with TCR CD3 inh | TAMRA-labeled TCR probe fluorescence binding assay | inhibition, % at 9.4 µM | 1,200 compounds, 48% hits
ABHD4 confirm = ABHD4 (mouse) inhibition, FP confirmation. shares compounds with mABHD4 FP. purified mABHD4, FP-Rh probe fluorescence polarization. inhibition, % at 8.92 µM. 1,800 compounds, 55% hits. AID 720658;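 active = mean inhibition across replicates above the hit cutoff set in the primary screen, cut at about 30% in these data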
Each line names hits and unclear results; the compound was inactive in the other large screens (follow-up assays come after a bar, where shown); ! = not confirmed by another sample. Cut-off read from the data, not from the text of the source, unless noted: active = inhibition above about 19%; inactive = the rest.

Cc1ccc(C2=C(O)C(=O)C(c3ccc(C)cc3)=C(O)C2=O)cc1	HTRA1 inhibitor 84.8, mABHD4 FP 45.8 (no result: Fam108B inh, PME-1 inh) | HTRA1 conf 97.7 | ABHD4 confirm 60.4
CC1=NN(c2ccc(C)cc2)C(=O)/C1=C/c1ccc(-c2cc([N+](=O)[O-])ccc2O)o1	HTRA1 inhibitor 46.4, mABHD4 FP 31.0 (no result: Fam108B inh, PME-1 inh) | HTRA1 conf 52.9 | ABHD4 confirm 53.4
O=C(OC12CCCN(C1)/C(=C/c1cccc(Cl)c1)C2)c1ccno1 (configuration not stated)	none (no result: TCR CD3 inh, Fam108B inh, PME-1 inh, HTRA1 inhibitor)
CCCCOCCCNC(=O)C[C@@H]1C[C@@]2(C(=O)OCC)CCCC=C2N(Cc2ccco2)C1=O	none (no result: Fam108B inh, PME-1 inh, HTRA1 inhibitor)
COc1ccc(Nc2c([N+](=O)[O-])ccc3c2=NC2(CCCCC2)N=3)cc1	HTRA1 inhibitor 54.7, mABHD4 FP 30.5 | HTRA1 conf 51.9 | ABHD4 confirm 40.3
COc1ccc(N2C3=C(CC4=C2CCCC4=O)C(=O)CCC3)cc1	HTRA1 inhibitor 76.4, mABHD4 FP 59.3 | HTRA1 conf 67.8 | ABHD4 confirm inactive
O=C1c2ccccc2C(=O)c2c(/C=C/N3CCCCC3)ccnc21	HTRA1 inhibitor 60.9, mABHD4 FP 46.3 (no result: Fam108B inh, PME-1 inh) | HTRA1 conf 64.3 | ABHD4 confirm 36.3
CC1C(=O)N2CCCc3cc(S(=O)(=O)N4CCC(C(N)=O)CC4)cc1c32 (configuration not stated)	none
NS(=O)(=O)c1ccc(N/N=C/c2cn(-c3ccccc3)nc2-c2cccs2)c([N+](=O)[O-])c1	none
COC(=O)CCCC1=CC2=CC(=O)C(C)(OC(=O)c3cccs3)C(=O)C2=CN1Cc1ccccc1 (configuration not stated)	none
Oc1ccc(COCc2ccccc2)c2cccnc12	none
Cc1cc2cc(CNC(=O)COc3ccccc3)ccc2n1C	TCR CD3 inh 27.1, HTRA1 inhibitor 45.2, mABHD4 FP 32.2 | HTRA1 conf inactive | BSA TAMRA ctr inactive | TCR-CD3 inh conf inactive | ABHD4 confirm inactive
CN1CCc2cccc3c2[C@H]1Cc1ccc(O)c(O)c1-3	SIAE inh 18.4!, HTRA1 inhibitor 59.1, mABHD4 FP 88.3 | HTRA1 conf 50.4 | ABHD4 confirm inactive
CCCCn1c(=O)c2c(nc3n2CCCN3Cc2ccccc2)n(C)c1=O	none (no result: Fam108B inh, PME-1 inh)
CCN(CC)CCCN1C=C2C(=O)C(C)(OC(=O)CCC(=O)OC)C(=O)C(Br)=C2C=C1c1ccc(OC)cc1 (configuration not stated)	none
CNc1ccc(Br)cc(C(=O)/C=C/c2cccc(OC)c2OC)c1=O	HTRA1 inhibitor 39.2, mABHD4 FP 39.0 | HTRA1 conf inactive | ABHD4 confirm 33.8
O=C1C(NS(=O)(=O)c2ccccc2)=C(N2CCN(c3ccc(F)cc3)CC2)C(=O)c2ccccc21	HTRA1 inhibitor 48.0, mABHD4 FP 52.5 | HTRA1 conf 63.3 | ABHD4 confirm 63.1
CSc1ccc(CN2CCC2(C)C(=O)Nc2ccc3c(c2)OCO3)cc1 (configuration not stated)	none (no result: Fam108B inh, PME-1 inh, HTRA1 inhibitor)
COc1ccc(/C=N/NC(=O)c2nnn(-c3nonc3N)c2-c2cccc(OC)c2)cc1	none
COc1ccc(-n2c(COc3ccc(C)cc3)nnc2SCC(=O)c2ccc(-c3ccccc3)cc2)cc1	none (no result: TCR CD3 inh, Fam108B inh, PME-1 inh, HTRA1 inhibitor)
CCN(CC(=O)Nc1cc(Cl)ccc1C)C(=O)CCS(=O)(=O)c1ccc(C)cc1	none
COc1ccc(CCNC(=O)C(=O)NCC2OCCN2S(=O)(=O)c2ccc(Cl)cc2)cc1 (configuration not stated)	none
CCC(C)Sc1ccc([C@H]2N[C@@](C)(C(=O)OC)[C@H]3C(=O)N(C)C(=O)[C@@H]23)cc1 (some centres not stated)	none (no result: Fam108B inh, PME-1 inh)
CCCOc1ccc(CSc2nnc(CCC)n2N)cc1	none
CCC(=Nc1ccc(N)cc1)C1=C(O)C(C(=O)OC)C(C)(C)CC1=O (configuration not stated)	TCR CD3 inh 68.0, PME-1 inh 26.5, SIAE inh 24.8, HTRA1 inhibitor 53.2, mABHD4 FP 82.0 | HTRA1 conf inactive | BSA TAMRA ctr inactive | TCR-CD3 inh conf inactive | ABHD4 confirm inactive
O=C1OC(c2ccc3ccccc3c2O)(c2ccc3ccccc3c2O)c2ccccc21	HTRA1 inhibitor 36.2, mABHD4 FP 43.8 (no result: Fam108B inh, PME-1 inh) | HTRA1 conf 44.0 | ABHD4 confirm 48.0
Cc1cc(C)c2nc(NNC(=O)c3cc(=O)c4ccccc4o3)sc2c1	HTRA1 inhibitor 69.2, mABHD4 FP 39.7 | HTRA1 conf 58.7 | ABHD4 confirm 61.2
CCNc1ccccc(C(=O)/C=C/c2ccc3c(c2)OCO3)c1=O	HTRA1 inhibitor 36.3, mABHD4 FP 41.5 | HTRA1 conf inactive | ABHD4 confirm inactive
CC1CCN(C2=C(NS(=O)(=O)c3ccc(Br)cc3)C(=O)c3ccccc3C2=O)CC1	HTRA1 inhibitor 36.3, mABHD4 FP 40.6 | HTRA1 conf 86.3 | ABHD4 confirm 65.4
CC(Nc1cccc2ccccc12)C(=O)N/N=C/c1ccccn1 (configuration not stated)	HTRA1 inhibitor 45.9, mABHD4 FP 47.7 | HTRA1 conf inactive | ABHD4 confirm inactive
CNc1ccc(Br)cc(C(=O)/C=C/c2cccc(Cl)c2Cl)c1=O	HTRA1 inhibitor 65.3, mABHD4 FP 42.0 (no result: Fam108B inh, PME-1 inh) | HTRA1 conf inactive | ABHD4 confirm 35.4
O=C(Cc1cccs1)NCCS(=O)(=O)N1CCN(c2ccccc2F)CC1	none
CC1CCCCC1NC(=O)COC(=O)c1c2c(nc3ccccc13)/C(=C/c1ccco1)CC2 (configuration not stated)	HTRA1 inhibitor 80.7, mABHD4 FP 38.2 | HTRA1 conf inactive | ABHD4 confirm inactive
O=C1CC(N(O)c2ccccc2)C(=O)N1c1cc(Cl)cc(Cl)c1 (configuration not stated)	TCR CD3 inh 25.1, PME-1 inh 34.4, HTRA1 inhibitor 40.0, mABHD4 FP 45.3 | HTRA1 conf inactive | BSA TAMRA ctr inactive | TCR-CD3 inh conf inactive | ABHD4 confirm inactive
CC1(C)Cc2c(c(-c3ccccc3)[nH]c(=O)c2C#N)CS1	none
Cc1cc2cc(CNC(=O)c3cc4ccccc4o3)ccc2n1C	none (no result: TCR CD3 inh, SIAE inh, HTRA1 inhibitor, mABHD4 FP)
COC(=O)[C@]12C[C@H](CC(=O)NCCCN3CCCC3=O)C(=O)N(Cc3cccc4ccccc34)C1=C[C@H](C(C)(C)C)O[C@@H]2C	none (no result: TCR CD3 inh, Fam108B inh, PME-1 inh, HTRA1 inhibitor)
O=C1C(NS(=O)(=O)c2cccs2)=C(N2CCN(c3cccc(Cl)c3)CC2)C(=O)c2ccccc21	HTRA1 inhibitor 58.0, mABHD4 FP 55.4 | HTRA1 conf 74.7 | ABHD4 confirm 56.0
